Data taken from ChEMBL document CHEMBL2021795, “Novel epigallocatechin gallate (EGCG) analogs activate AMP-activated protein kinase pathway and target cancer stem cells” (2012).
Activity calls are given as the source filed them. The rule behind the calls is not given here.

Legend:
MDA-MB-231 [1] = test: Induction of AMPKalpha phosphorylation at T172 residue in human MDA-MB-231 cells at 20 uM after 3 hrs by Western blotting analysis relative to control; type: cell-based
Summary of the method: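 MDA-MB-231 cells in DMEM/F12 (1:1) with 10% FBS at 37°C, 5% CO2. Compounds were given at 20 μM, metformin at 10 mM, for 3 h. Whole-cell lysates were run on SDS–PAGE, blotted to nitrocellulose and probed for phospho-AMPKα (T172), with ECL detection. Phospho-AMPKα was normalized to β-actin.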

MDA-MB-231 [2] = test: Inhibition of mammosphere formation in human MDA-MB-231 cells at 10 mM after 7 days by inverted phase-contrast microscopy; type: functional; conditions: MDA-MB-231, 168 h
Summary of the method: (§1)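 Single MDA-MB-231 cells were seeded at 1,000 cells/well in ultra-low-attachment 6-well plates. Sphere medium was DMEM/F12 1:1 with B-27, N-2 and penicillin/streptomycin, topped up every 3–4 days. Cells were exposed to compounds or metformin for 7 days. Spheres were collected by centrifugation (300 g, 5 min) and counted under an inverted phase-contrast microscope. Mean of three experiments.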

MDA-MB-231 [3] = test: Antiproliferative activity against human MDA-MB-231 cells at 1 to 20 mM after 24 hrs by MTT assay; type: functional, cell-based
Summary of the method: (§2)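 MDA-MB-231 cells were grown in 96-well plates to 70–80% confluency. Compounds or metformin were added for 24 h at 37°C, then MTT read-out. Samples were run in triplicate in three independent experiments. Data are mean ± SD, expressed as percent of untreated control (100%).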

MDA-MB-231 [4] = test: Induction of AMPKalpha phosphorylation at T172 residue in human MDA-MB-231 cells at 10 mM after 3 hrs by Western blotting analysis relative to control; type: cell-based
Summary of the method: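 MDA-MB-231 human breast cancer cells grown in DMEM/F12 (1:1) with 10% FBS, penicillin and streptomycin at 37°C, 5% CO2. Treated for 3 h, then whole-cell extracts separated by SDS–PAGE, blotted to nitrocellulose and detected by ECL. Phospho-AMPKα (T172) band normalized to β-actin.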

MDA-MB-231 [5] = test: Inhibition of mammosphere formation in human MDA-MB-231 cells at 5 mM after 7 days by inverted phase-contrast microscopy; type: functional; conditions: MDA-MB-231, 168 h; summary of the method: as §1
MDA-MB-231 [6] = test: Cytotoxicity against human MDA-MB-231 cells assessed as CD44+high/CD24-low cells at 20 uM after 48 hrs by FACS-flow cytometry (reference value: 45%); type: functional
Summary of the method: (§3)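 MDA-MB-231 cells were cultured 5 days on low-adherent plates in sphere medium. Spheres were dissociated with accutase (37°C, 5 min), reseeded and treated with compounds for 48 h. Cells were detached with 0.02% EDTA/PBS and stained with anti-CD44-FITC and anti-CD24-PE or isotype controls for 30 min at 4°C in the dark. The CD44high/CD24low fraction was measured by flow cytometry. Mean of three experiments.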

MDA-MB-231 [7] = test: Inhibition of mammosphere formation in human MDA-MB-231 cells at 10 uM after 7 days by inverted phase-contrast microscopy; type: functional; conditions: MDA-MB-231, 168 h; summary of the method: as §1
MDA-MB-231 [8] = test: Cytotoxicity against human MDA-MB-231 cells assessed as CD44+high/CD24-low cells at 10 uM after 48 hrs by FACS-flow cytometry (reference value: 45%); type: functional; summary of the method: as §3
MDA-MB-231 [9] = test: Cytotoxicity against human MDA-MB-231 cells assessed as CD44+high/CD24-low cells after 48 hrs by FACS-flow cytometry (reference value: 45%); type: functional, cell-based; summary of the method: as §3
MDA-MB-231 [10] = test: Induction of AMPKalpha-mediated up-regulation of p21 in human MDA-MB-231 cells at 5 to 40 uM after 3 hrs by Western blotting analysis relative to control; type: cell-based
Summary of the method: (§4)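 MDA-MB-231 cells grown in DMEM/F12 (1:1) with 10% FBS, penicillin/streptomycin at 37°C, 5% CO2. Exposed to compounds over a concentration series for 3 h. Whole-cell extracts were separated by SDS–PAGE and transferred to nitrocellulose. Blots were probed with the indicated antibodies (p-AMPKα, p-Raptor, p21, β-actin) and detected by ECL. p-AMPKα was normalized to β-actin.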

MDA-MB-231 [11] = test: Antiproliferative activity against human MDA-MB-231 cells after 24 hrs by MTT assay; type: functional, cell-based; summary of the method: as §2
[12] = Activation of AMPKalpha in human MDA-MB-231 cells assessed as suppression of mTOR pathway measuring decrease in p70-S6K T389 phosphorylation at 5 to 40 uM after 3 hrs by Western blotting analysis relative to control; type: cell-based
MDA-MB-231 [13] = test: Inhibition of mammosphere formation in human MDA-MB-231 cells at 20 uM after 7 days by inverted phase-contrast microscopy; type: functional; conditions: MDA-MB-231, 168 h; summary of the method: as §1
MDA-MB-231 [14] = test: Induction of AMPKalpha phosphorylation at T172 residue in human MDA-MB-231 cells after 3 hrs by Western blotting analysis relative to control; type: cell-based; summary of the method: as §4
MDA-MB-231 [15] = test: Activation of AMPKalpha in human MDA-MB-231 cells assessed as increase in Raptor S792 phosphorylation after 3 hrs by Western blotting analysis relative to control; type: cell-based; summary of the method: as §4

O=C(O[C@H]1Cc2ccccc2C[C@H]1OC(=O)c1cc(O)cc(O)c1)c1cc(O)cc(O)c1
fold change (FC) (MDA-MB-231 [1]): 5.1

O=C(O[C@H]1Cc2ccccc2C[C@H]1OC(=O)c1cc(O)c(O)c(O)c1)c1cc(O)c(O)c(O)c1
fold change (FC) (MDA-MB-231 [1]): 5.1

CN(C)C(=N)NC(=N)N [METFORMIN]
inhibition at 10000 µM (MDA-MB-231 [2]): 67.6% | Activity (MDA-MB-231 [3]): Active | fold change (FC) (MDA-MB-231 [4]): 6.3 | inhibition at 5000 µM (MDA-MB-231 [5]): 41.4%

O=C(O[C@H]1Cc2ccccc2C[C@H]1OC(=O)c1cc(O)c(Br)c(O)c1)c1cc(O)c(Br)c(O)c1
Activity (MDA-MB-231 [6]): 18% | inhibition at 10 µM (MDA-MB-231 [7]): 45.1% | Activity (MDA-MB-231 [8]): 30.5% | Activity (MDA-MB-231 [9]): Dose-dependent effect | Activity (MDA-MB-231 [10]): Active | Activity (MDA-MB-231 [11]): Dose-dependent effect | Activity [12]: Active | inhibition at 20 µM (MDA-MB-231 [13]): 66.7% | fold change (FC) (MDA-MB-231 [1]): 13.5 | Activity (MDA-MB-231 [14]): Dose-dependent effect | Activity (MDA-MB-231 [15]): Dose-dependent effect

CC(=O)Nc1ccc(C(=O)O[C@H]2Cc3ccccc3C[C@H]2OC(=O)c2ccc(NC(C)=O)cc2)cc1
fold change (FC) (MDA-MB-231 [1]): 6

O=C(O[C@@H]1Cc2c(O)cc(O)cc2O[C@@H]1c1cc(O)c(O)c(O)c1)c1cc(O)c(O)c(O)c1 [EPIGALOCATECHIN GALLATE]
inhibition at 10 µM (MDA-MB-231 [7]): 20.1% | Activity (MDA-MB-231 [11]): Active | inhibition at 20 µM (MDA-MB-231 [13]): 51.3% | fold change (FC) (MDA-MB-231 [1]): 3.9

CC(=O)Oc1cc(OC(C)=O)c2c(c1)O[C@H](c1cc(OC(C)=O)c(OC(C)=O)c(OC(C)=O)c1)[C@H](OC(=O)c1cc(OC(C)=O)c(OC(C)=O)c(OC(C)=O)c1)C2
fold change (FC) (MDA-MB-231 [1]): 3.9

Nc1ccc(C(=O)O[C@H]2Cc3ccccc3C[C@H]2OC(=O)c2ccc(N)cc2)cc1
Activity (MDA-MB-231 [6]): 13.9% | inhibition at 10 µM (MDA-MB-231 [7]): 52.2% | Activity (MDA-MB-231 [8]): 25.6% | Activity (MDA-MB-231 [9]): Dose-dependent effect | Activity (MDA-MB-231 [10]): Active | Activity (MDA-MB-231 [11]): Dose-dependent effect | Activity [12]: Active | inhibition at 20 µM (MDA-MB-231 [13]): 73.3% | fold change (FC) (MDA-MB-231 [1]): 13.7 | Activity (MDA-MB-231 [14]): Dose-dependent effect | Activity (MDA-MB-231 [15]): Dose-dependent effect
